Experimental data reported in ChEMBL document CHEMBL1130433, “Effects of log P and phenyl ring conformation on the binding of 5-phenylhydantoins to the voltage-dependent sodium channel” (J Med Chem, 1997).

What follows are molecules tested against Sodium channel alpha subunits; brain (Types I, II, III) (Rattus norvegicus, UniProt P04775+P04774+P08104) (assay: Inhibition of [3H]BTX-B binding to Neuronal voltage-dependent sodium channel of rat cerebral cortex synaptoneurosomes).
Assay type: tissue-based
Method in brief: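 Ice-cold buffer dilution, GF/C filtration, scintillation counting. Nonspecific binding measured with 300 μM veratridine. Triplicates with a 40 μM DPH control tube. IC50 by Probit analysis, excluding points below 10% or above 90% inhibition.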

SMILES | IC50
O=C1NC(=O)C2(CCCc3ccccc32)N1 (centres undefined) | 851 µM
CCCCC1(c2ccccc2C)NC(=O)NC1=O (centres undefined) | 225 µM
O=C1NC(=O)C2(CCCCCc3ccccc32)N1 (centres undefined) | 251 µM
CCN1C(=O)NC(=O)[C@@]1(C)c1ccccc1 | 720 µM
CCCCC1(c2ccc(C)cc2)NC(=O)NC1=O (centres undefined) | 95 µM
O=C1NC(=O)C2(CCCCc3ccccc32)N1 (centres undefined) | 251 µM
CC12C(=O)NC(=O)N1CCc1ccccc12 (centres undefined) | 250 µM
O=C1NC(=O)C2(CCc3ccccc32)N1 (centres undefined) | 2112 µM
CCCCC1(c2cccc(C)c2)NC(=O)NC1=O (centres undefined) | 58 µM
